Assay outcomes (PubChem BioAssay)
Shown are actives, neighbours in structure and some others; about 5.7% of the full set was active somewhere.
Calb FLC – C. albicans growth modulation with fluconazole; C. albicans CaCi-2 (fluconazole-resistant clinical isolate) + fluconazole, Alamar Blue growth, 48 h; growth inhibition, % (concentration not given with the values); 0.57% of 300,000 active;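 active = growth inhibition above about 58% in most replicates, limit read from the data, passing the limit was not always enough; inconclusive = exactly half the replicates above a set limit; inactive = most replicates below a set limit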;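 note: all wells also contain fluconazole at 8 µg/ml as a sub-toxic cotreatment; 0% = median of DMSO wells and 100% = median of geldanamycin control wells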
Beta apoptosis – blocks beta cell apoptosis; INS-1E cytokine-induced death, ATP luminescence, 48 h; percent of positive-control rescue, neutral wells zero; protection from apoptosis, % (test concentration not listed); 0.8% of 300,000 active;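 active = Every replicate reaches about 75%, or at least half do and their mean reaches it too, limit read from the data; inconclusive = At least half of replicates reach the limit but their mean does not; inactive = Under half of replicates reach the limit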;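 note: 0% = cytokine-treated negative control wells and 100% = positive control rescue; higher means more ATP so stronger rescue from cytokine killing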
CSC inhib – blocks cancer stem cells. cancer stem cell-like cells viability, luminescence. inhibition, % at 7.5 µM. 1.1% of 300,000 active; in the data active = inhibition above about 75%; inconclusive = no clear call, values can overlap the other calls; tested in HMLE shEcad cells
SKKanGAS inh – blocks kanamycin growth of S. pyogenes SKKanGAS strain; inhibition, % at 7.5 µM; BacTiter-Glo, 6 h; 1.3% of 300,000 active;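 active = mean replicate score, as percent of positive control median, at least 50; inconclusive = mean below 50 but one replicate at or above 50; inactive = mean and every replicate below 50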;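 note: strain carries kanamycin resistance gene driven by streptokinase promoter and grows in 40 µg/ml kanamycin; loss of luminescence reflects streptokinase promoter inhibition or plain growth inhibition; 0% = median of DMSO wells and 100% = positive control at its reference dose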
Mdm2 MdmX PPI – disrupts the human Mdm2-MdmX interaction. 3% of 330,000 active. AID 485346. inhibition, % at 8 µM. SaOS-2 split-luciferase Mdm2/MdmX complementation, luminescence;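 active = inhibition of at least 50% at 8 µM in the primary screen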
Target sequence (O15151 whole entry, looked up): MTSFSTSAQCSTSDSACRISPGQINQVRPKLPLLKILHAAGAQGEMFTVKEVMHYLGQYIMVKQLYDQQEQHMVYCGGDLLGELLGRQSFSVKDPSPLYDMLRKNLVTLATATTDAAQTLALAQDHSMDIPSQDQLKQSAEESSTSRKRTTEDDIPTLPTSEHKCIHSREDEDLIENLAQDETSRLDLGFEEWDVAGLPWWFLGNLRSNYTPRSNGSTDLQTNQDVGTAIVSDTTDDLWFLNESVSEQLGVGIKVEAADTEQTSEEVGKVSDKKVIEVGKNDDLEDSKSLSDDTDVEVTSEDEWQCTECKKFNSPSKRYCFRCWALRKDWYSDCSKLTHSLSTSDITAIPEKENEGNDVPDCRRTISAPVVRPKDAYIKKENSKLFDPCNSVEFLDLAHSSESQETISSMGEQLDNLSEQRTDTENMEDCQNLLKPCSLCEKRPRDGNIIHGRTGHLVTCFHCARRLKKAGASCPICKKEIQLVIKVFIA
Target sequence (Q00987 whole entry, looked up): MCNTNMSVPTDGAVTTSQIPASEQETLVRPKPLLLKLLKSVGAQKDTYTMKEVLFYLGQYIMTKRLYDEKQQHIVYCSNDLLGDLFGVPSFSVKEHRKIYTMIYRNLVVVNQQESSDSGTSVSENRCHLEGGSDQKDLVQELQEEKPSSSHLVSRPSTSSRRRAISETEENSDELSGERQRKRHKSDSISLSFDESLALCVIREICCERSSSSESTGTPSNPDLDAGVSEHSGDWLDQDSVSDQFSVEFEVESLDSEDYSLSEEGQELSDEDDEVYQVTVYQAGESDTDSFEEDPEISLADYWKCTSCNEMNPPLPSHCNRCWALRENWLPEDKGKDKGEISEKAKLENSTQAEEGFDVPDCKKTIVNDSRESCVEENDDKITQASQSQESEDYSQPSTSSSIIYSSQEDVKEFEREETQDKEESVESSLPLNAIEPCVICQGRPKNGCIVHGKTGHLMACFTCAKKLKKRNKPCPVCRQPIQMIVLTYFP
T cruzi inh – T. cruzi replication inhibition. T. cruzi beta-gal in NIH3T3, luminescence, 90 h. inhibition, % (no concentration beside the values). 1.4% of 300,000 active. AID 1885;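 active = mean inhibition across valid replicates above about 55%, limit read from the data; inconclusive = mean below that limit but half or more replicates reach it; inactive = mean below it, under half of replicates reach it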;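 note: signal also drops with host cell toxicity which is not excluded here; 0% = plate median of DMSO wells and 100% = zero luminescence signal; higher percent means less beta-gal luminescence so fewer parasites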
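Read-out: Parasite load inhibition, % | Test system: Mouse NIH/3T3 fibroblasts infected with β-gal-expressing T. cruzi Tulahuen C4 | Amount: 5,000 cells/well | Medium: DMEM, 2% fetal bovine serum | Signal: GalScreen β-gal luminescence, detergent lysis, 60 min | Timing: 3 h attach, ≥90 h co-culture | Also added: Tulahuen C4 trypomastigotes, 5000/well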
Mdm2 MdmX conf – human Mdm2/MdmX binding inhibition, confirmed; shares compounds with Mdm2 MdmX PPI; luminescent assay; inhibition, % at 8 µM; 55% of 10,000 active; AID 489028; in the data active = inhibition above about 40%
FLuc counter – inhibits full-length luciferase, flagging false Mdm2/MdmX hits; inhibition, % at 8 µM; SaOS-2 full-length luciferase counterscreen, luminescence; AID 504607; shares compounds with Mdm2 MdmX PPI; 77% of 6,200 active;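 active = mean inhibition at 8 µM reaching about 37%, which flags the compound as non-specific, limit read from the data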;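 note: p53-null SaOS-2 cells with luciferase driven by a doxycycline-inducible promoter; compound on cells about two nights before reading with doxycycline added after day one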
Numbers without * were called inactive; u = inconclusive; x = no result shown; ! = repeats disagree.

SMILES	Calb FLC	Beta apoptosis	CSC inhib	SKKanGAS inh	Mdm2 MdmX PPI	T cruzi inh	Mdm2 MdmX conf	FLuc counter
CCC(CC)NCc1ccc2c(c1)c1ccccc1n2CC	-16	8	9	-8	57*	28	43*	65*
O=C(Nc1ccc(Cl)cc1)Nc1ccc(Cl)c(Cl)c1	x	113*	44	x	89*	x	90*	27
CCOc1ccc(-c2nnn(CC(=O)NCc3ccc(OC)cc3)n2)cc1OCC	7	5	1	-4	62*	0	16	x
COc1ccc(C(=O)CC(Nc2ccc([N+](=O)[O-])cc2)c2ccc(Cl)cc2)cc1 (stereo not drawn)	16	16	40	30	53*	64*	15	x
O=C(Nc1nc(-c2ccccn2)cs1)C12CC3CC(CC(O)(C3)C1)C2	-26	3	-2	u	-13	-16	x	x
CCc1ccc2c(c1)C(=O)c1ccccc1C2=O	-19	-16	-9	-19	-58	u	x	x
COc1ccc(-c2cc(=O)oc3cc4occ(C)c4cc23)cc1	-10	3	40	-4	20	19	x	x
CC(Sc1ccccc1)C(=O)NCCc1ccccc1 (stereo not drawn)	1	-5	2	2	11	-2	x	x
COc1nc(-c2cccs2)cc(-c2ccc(C)cc2)c1C#N	8	-1	49	-9	52*	-29	55*	67*
Cc1cc(C)c(C(=O)/C=C/c2ccc(C(C)C)cc2)c(=O)[nH]1	0	-31	84*	3	86*	16	97*	56*
Cc1ccc(Nc2c(-c3ccccc3)nc3cnccn23)cc1	12	-2	3	-4	-9	-10	x	x
CCCCn1c(CCl)nc2cc(S(=O)(=O)N3CCOCC3)ccc21	x	-2	-12	x	88*	x	53*	30
c1ccc2c(c1)OCC(c1nnc3sc(-c4ccc5c(c4)OCO5)nn13)O2 (stereo not drawn)	-5	-3	8	-9	-11	-1	x	x
CCN(CC)S(=O)(=O)c1cc(NC(=O)CSc2nc3c(cc2C#N)C(=O)CC(C)(C)C3)ccc1C	3	7	52	-3	67*	45	63*	45*
CCOc1ccc(C(=O)N/N=C(\c2ccccc2)c2ccccn2)cc1	42	97*	61	69*	71*	54	87*	30
CCN(c1ccccc1)S(=O)(=O)c1ccc(Oc2ccc(-n3ccnc3)cc2)nc1	1	13	-6	8	59*	45	58*	63*
COC(=O)C1=C(C)N(Cc2ccccc2)C(=NCC(C)C)N[C@H]1c1cccc(F)c1	x	-14	x	x	79*	x	45*	45*
O=C(Cn1nc(-c2ccccc2)oc1=O)OCC(=O)c1ccccc1	x	-1	-6	x	15	x	x	x
CCOc1ccccc1C1CC(=O)Nc2cc(C)c(C)cc21 (stereo not drawn)	-4	8	32	-3	57*	9	59*	54*
Cc1ccc(NC(=O)c2ccc([N+](=O)[O-])o2)c(C)c1	34	-12	19	2	18	41	x	x
O=[N+]([O-])c1ccccc1N=Nc1ccc(O)cc1	1	-9	-10	-4	-17	-11	x	x
Cc1cccc(NC(=O)CSc2n[nH]c(-c3cccnc3)n2)c1	2	-2	x	5	11	-3	x	x
CC(=O)c1cc2c(cc1NC(=O)c1ccc(C)cc1)OCCO2	18	0	-2	-3	-4	22	x	x
Cc1onc(-c2ccccc2Cl)c1C(=O)N1CCN(c2cccc(Cl)c2)CC1	-1	x	56	8	54*	-11	59*	57*
O=[N+]([O-])c1cccc(/C=N/Nc2cc(Cl)nc(-c3ccccc3)n2)c1	4	14	0	39	66*	20	10	x
CC1(C)Cc2[nH]c3ccccc3c2C(C)(C)N1	0	-1	-1	-3	41	-3	x	x
COCCN1C2=C(C(=O)CC(C)(C)C2)C(c2ccc(OC)c(OC)c2)C2=C1CC(C)(C)CC2=O	1	x	-12	-2	-1	-2	x	x
